Source: ChEMBL document CHEMBL1126141, “Substituted 4,6-diaminoquinolines as inhibitors of C5a receptor binding” (J Med Chem, 1992)
In brackets after ≈: the same amount, converted by molar mass.

How the values were obtained:
[1] = biological target: T1, C5a anaphylatoxin chemotactic receptor 1 (Homo sapiens, UniProt P21730); assay: Ability to inhibit binding of radiolabeled C5a anaphylatoxin to intact membrane bound receptor from human neutrophils.
T1 sequence (P21730 whole entry): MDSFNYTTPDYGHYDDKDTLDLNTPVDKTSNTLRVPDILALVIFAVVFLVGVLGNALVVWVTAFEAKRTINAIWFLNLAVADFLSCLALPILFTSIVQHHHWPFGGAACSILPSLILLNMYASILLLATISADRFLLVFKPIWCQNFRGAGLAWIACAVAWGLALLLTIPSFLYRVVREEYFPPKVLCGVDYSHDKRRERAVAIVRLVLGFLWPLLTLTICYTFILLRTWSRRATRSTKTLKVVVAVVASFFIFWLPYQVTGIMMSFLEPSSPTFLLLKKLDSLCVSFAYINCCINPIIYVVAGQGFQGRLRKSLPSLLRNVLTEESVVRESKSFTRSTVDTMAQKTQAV
Procedure, shortened: (§1)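 Buffer was HBSS with 10 mM pMSF and 0.5% BSA, HEPES pH 7.2. Compounds were added from 1% aqueous DMSO. Filtration used polyethyleneimine-soaked GF filters, read by gamma counting. Nonspecific binding was set with ≥20 ng unlabeled C5a. IC50 came from a four-parameter logistic fit.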

Homo sapiens [2] = organism: Homo sapiens; assay: Compound was tested for the inhibition of C5a- induced human neutrophil activation; format: functional
Procedure, shortened: (§2)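 Freshly isolated human PMN (Ficoll-Hypaque, erythrocytes lysed with NH4Cl/EDTA/KHCO3), 4×10^5/mL in HBSS. Preincubated with compound or 1% aqueous DMSO 20 min at 37 °C, then cytochalasin B (5 μg/mL final) 5 min. Stimulated 5 min at 37 °C with C5a or fMLF, or no stimulus for nonspecific release. MPO read with dimethoxybenzidine/H2O2 at pH 6.0, azide-quenched at 2 min, A450. Duplicate or triplicate.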

Homo sapiens [3] = organism: Homo sapiens; assay: Compound was tested for the inhibition of fMLF- induced human neutrophil activation; format: functional; procedure, shortened: as §2
[4] = biological target: T1, C5a anaphylatoxin chemotactic receptor 1; assay: Compound was tested for its ability to inhibit binding of radiolabeled C5a anaphylatoxin chemotactic receptor to intact membrane bound receptor from human neutrophils.; insoluble; procedure, shortened: as §1
Myeloperoxidase = biological target: T2, Myeloperoxidase (Homo sapiens, UniProt P05164); assay: Compound was tested for the induction of nonspecific myeloperoxidase (MPO) release; format: functional; procedure, shortened: as §2
T2 sequence (P05164 whole entry): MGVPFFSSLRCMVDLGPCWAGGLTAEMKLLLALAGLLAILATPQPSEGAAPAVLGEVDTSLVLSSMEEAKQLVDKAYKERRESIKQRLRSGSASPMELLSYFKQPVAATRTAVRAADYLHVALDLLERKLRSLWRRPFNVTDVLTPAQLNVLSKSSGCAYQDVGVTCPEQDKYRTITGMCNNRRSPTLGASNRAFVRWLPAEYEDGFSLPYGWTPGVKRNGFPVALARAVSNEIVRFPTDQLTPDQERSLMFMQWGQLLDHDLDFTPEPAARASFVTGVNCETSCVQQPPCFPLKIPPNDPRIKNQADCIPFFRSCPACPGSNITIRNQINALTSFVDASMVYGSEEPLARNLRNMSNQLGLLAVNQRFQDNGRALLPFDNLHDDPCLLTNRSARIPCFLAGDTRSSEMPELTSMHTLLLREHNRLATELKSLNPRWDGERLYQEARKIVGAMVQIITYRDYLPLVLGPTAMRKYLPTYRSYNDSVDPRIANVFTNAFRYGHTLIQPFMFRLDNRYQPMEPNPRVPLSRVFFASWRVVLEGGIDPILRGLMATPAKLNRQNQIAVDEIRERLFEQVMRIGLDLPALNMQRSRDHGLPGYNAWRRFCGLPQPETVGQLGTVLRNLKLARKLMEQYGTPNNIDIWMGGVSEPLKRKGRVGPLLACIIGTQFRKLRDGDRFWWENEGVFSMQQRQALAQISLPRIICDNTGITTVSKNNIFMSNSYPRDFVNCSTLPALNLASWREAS

With `Cc1cc(N)c2cc(NC(=O)CCCCCCCCC(=O)Nc3ccc4nc(C)cc(N)c4c3)ccc2n1` the IC50 [1] was over 97.5 µM.

For `Cc1cc(N)c2cc(NC(=O)CC(=O)Nc3ccc4nc(C)cc(N)c4c3)ccc2n1`, the IC50 [1] was 43.4 µM.

`Cc1cc(N)c2cc(NC(=O)c3ccc4ccccc4c3)ccc2n1` showed an IC50 [1] of 91.6 µM.

Molecule `CCCC(=O)Nc1ccc2nc(C)cc(N)c2c1` has an IC50 [1] of over 411 µM.

In the case of `COc1cc(C)nc2ccc(NC(=O)/C=C/c3ccccc3Cl)cc12`, the IC50 [1] is reported as over 142 µM.

Molecule `Cc1cc(N)c2cc(NC(=O)CCc3ccccc3)ccc2n1` has an IC50 [1] of over 327 µM.

`Cc1cc(N)c2cc(NC(=O)/C=C/c3ccccc3Cl)ccc2n1` was tested, and the IC50 [1] was 35.5 µM, the EC50 (Homo sapiens [2]) was 4 µg/mL (≈ 11.8 µM) and the EC50 (Homo sapiens [3]) was 5 µg/mL (≈ 14.8 µM).

`Cc1cc(N)c2cc(NC(=O)/C=C/c3cccc(C(F)(F)F)c3)ccc2n1` showed an IC50 [1] of 10.8 µM.

For `Cc1cc(N)c2cc(C(=O)NCc3ccccc3)ccc2n1`, the IC50 [1] was over 343 µM.

`Cc1cc(NCc2ccccc2)c2cc(N)ccc2n1` showed an IC50 [1] of over 380 µM.

`Cc1ccc2cc(NC(=O)Nc3ccc4nc(C)ccc4c3)ccc2n1` was tested, and the IC50 [1] was over 146 µM.

In the case of `Cc1cc(N)c2cc(NC(=O)/C=C/c3c(F)c(F)c(F)c(F)c3F)ccc2n1`, the IC50 [4] is reported as “Not Active”.

Work on `Cc1cc(N)c2cc(NC(=O)Nc3ccc4nc(C)cc(N)c4c3)ccc2n1` [AMINOQUINURIDE] yielded an IC50 [1] of 8.86 µM and an EC50 (Homo sapiens [2]) of 15 µg/mL (≈ 40.3 µM).

For `Cc1cc(N)c2cc(NC(=O)/C=C/c3ccc(C(F)(F)F)cc3)ccc2n1`, the IC50 [1] was 18.8 µM.

`Cc1cc(N)c2cc(NC(=O)CCCCC(=O)Nc3ccc4nc(C)cc(N)c4c3)ccc2n1` showed an IC50 [1] of over 110 µM.

In the case of `Cc1cc(NCc2ccccc2)c2cc(NC(=O)/C=C/c3ccccc3C(F)(F)F)ccc2n1`, the IC50 [1] is reported as over 217 µM.

In the case of `Cc1cc(N)c2cc(NC(=O)c3ccccc3)ccc2n1`, the IC50 [1] is reported as over 361 µM.

`Cc1cc(N)c2cc(N)ccc2n1` was tested, and the IC50 [1] was over 577 µM.

`CCCCCCCC(=O)Nc1ccc2nc(C)cc(N)c2c1` gave an IC50 [1] of 100 µM.

For `Cc1cc(N)c2cc(NC(=O)/C=C/c3ccccc3C(F)(F)F)ccc2n1`, the IC50 [1] was 24.2 µM, the EC50 (Homo sapiens [2]) was 4 µg/mL (≈ 10.8 µM) and the EC50 (Homo sapiens [3]) was 4 µg/mL (≈ 10.8 µM).

In the case of `Cc1cc(N)c2cc(NC(=O)/C=C/c3ccccc3)ccc2n1`, the IC50 [1] is reported as 98.9 µM.

`Cc1cc(NCc2ccccc2)c2cc(NC(=O)/C=C/c3ccccc3Cl)ccc2n1` was tested, and the IC50 [1] was over 234 µM, the EC50 (Myeloperoxidase) was 11.7 µM and the EC50 (Homo sapiens [2]) was under 3 µg/mL. For the same molecule, the EC50 (Homo sapiens [3]) was under 3 µg/mL.

In the case of `Cc1cc(N)c2cc(NC(=O)C(=O)Nc3ccc4nc(C)cc(N)c4c3)ccc2n1`, the IC50 [1] is reported as 4.99 µM and the EC50 (Homo sapiens [2]) is reported as 4 µg/mL (≈ 9.99 µM).

Work on `Cc1cc(NCc2ccccc2)c2cc(NC(=O)C(=O)Nc3ccc4nc(C)cc(NCc5ccccc5)c4c3)ccc2n1` yielded an IC50 [1] of over 86.1 µM.

`Cc1cc(N)c2cc(NC(=O)/C=C/c3c(Cl)cccc3Cl)ccc2n1` gave an IC50 [1] of 21.5 µM, an EC50 (Homo sapiens [2]) of 4 µg/mL (≈ 10.7 µM) and an EC50 (Homo sapiens [3]) of 4 µg/mL (≈ 10.7 µM).

Work on `CCCCCCCCNc1cc(C)nc2ccc(NC(=O)/C=C/c3ccccc3Cl)cc12` yielded an IC50 [1] of over 222 µM.

`CCCCCCCCNC(=O)c1ccc2nc(C)cc(N)c2c1` was tested, and the IC50 [1] was over 319 µM.
